Values after ≈ are worked out from the molar mass of the structure shown.
How the values were obtained:
Staphylococcus aureus [1] = experiment: Antibacterial activity against Staphylococcus aureus ATCC 29213 harboring FtsZ 128 mutation after 20 hrs; assay type: functional; settings: ATCC 29213, 20 h
Method in brief: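 Broth microdilution MIC per CLSI guidelines, compounds dissolved in DMSO. Resistant mutants were selected by serial passage of ATCC 29213 in LB at 37 °C with shaking at 250 rpm. Each 20 h culture started at half the MIC, and the concentration was doubled at each transfer. Growth inhibition was read by eye, in duplicate.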

L929 = experiment: Cytotoxicity against mouse L929 cells by MTS assay; assay type: cell-based
Method in brief: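 MTS assay on L929 mouse fibroblasts; IC50 reported as the average of three independent measurements.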

Staphylococcus aureus [2] = experiment: Antibacterial activity against multidrug-resistant Staphylococcus aureus isolate 1717 by broth microdilution assay; assay type: functional
Method in brief: (§1)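 Broth microdilution MIC per CLSI guidelines against clinical MRSA isolates, for β-lactams and test compound alone and in combination. Compounds were dissolved in DMSO. Growth was read by eye, in duplicate. FIC index = FIC(compound) + FIC(drug); synergy defined as FIC index ≤0.5.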

Staphylococcus aureus [3] = experiment: Antibacterial activity against multidrug-resistant Staphylococcus aureus isolate 200 by broth microdilution assay; assay type: functional; method in brief: as §1
Staphylococcus aureus [4] = experiment: Synergistic antibacterial activity against multidrug-resistant Staphylococcus aureus isolate 2490 in presence of amoxicillin by broth microdilution assay; assay type: functional
Method in brief: (§2)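 Clinical MRSA isolate panel; compound and β-lactam tested alone and in combination by CLSI broth microdilution, compounds dissolved in DMSO, growth inhibition scored by eye, run in duplicate. FIC index = FIC(compound) + FIC(drug), each the MIC in combination divided by the MIC alone; an index ≤ 0.5 was called synergy.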

Staphylococcus aureus [5] = experiment: Synergistic antibacterial activity against multidrug-resistant Staphylococcus aureus isolate 757 in presence of amoxicillin by broth microdilution assay; assay type: functional
Staphylococcus aureus [6] = experiment: Synergistic antibacterial activity against multidrug-resistant Staphylococcus aureus isolate 2224 in presence of amoxicillin by broth microdilution assay; assay type: functional; method in brief: as §2
Staphylococcus aureus [7] = experiment: Synergistic antibacterial activity against multidrug-resistant Staphylococcus aureus isolate 2973 in presence of amoxicillin by broth microdilution assay; assay type: functional
Method in brief: (§3)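 CLSI broth microdilution on clinical MRSA isolates. MICs were measured for the β-lactam alone, the test agent alone and the two combined. Compounds were dissolved in DMSO, and growth inhibition was scored by eye. FIC index is the sum, over both agents, of MIC in combination divided by MIC alone. An FIC index ≤0.5 was taken as synergy.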

Staphylococcus aureus [8] = experiment: Synergistic antibacterial activity against multidrug-resistant Staphylococcus aureus isolate 85 in presence of methicillin by broth microdilution assay; assay type: functional
Staphylococcus aureus [9] = experiment: Synergistic antibacterial activity against multidrug-resistant Staphylococcus aureus isolate 1449 in presence of methicillin by broth microdilution assay; assay type: functional; method in brief: as §2
Staphylococcus aureus [10] = experiment: Synergistic antibacterial activity against multidrug-resistant Staphylococcus aureus isolate 1344 in presence of cloxacillin by broth microdilution assay; assay type: functional; method in brief: as §2
Staphylococcus aureus [11] = experiment: Synergistic antibacterial activity against multidrug-resistant Staphylococcus aureus isolate 3267 in presence of cloxacillin by broth microdilution assay; assay type: functional; method in brief: as §3
Staphylococcus aureus [12] = experiment: Synergistic antibacterial activity against multidrug-resistant Staphylococcus aureus isolate 1717 in presence of cloxacillin by broth microdilution assay; assay type: functional; method in brief: as §2
Staphylococcus aureus [13] = experiment: Synergistic antibacterial activity against multidrug-resistant Staphylococcus aureus isolate 1449 in presence of cloxacillin by broth microdilution assay; assay type: functional; method in brief: as §2
Staphylococcus aureus [14] = experiment: Synergistic antibacterial activity against multidrug-resistant Staphylococcus aureus isolate 254 in presence of cefuroxime by broth microdilution assay; assay type: functional; method in brief: as §3
Staphylococcus aureus [15] = experiment: Synergistic antibacterial activity against multidrug-resistant Staphylococcus aureus isolate 231 in presence of cefuroxime by broth microdilution assay; assay type: functional; method in brief: as §2
Staphylococcus aureus [16] = experiment: Synergistic antibacterial activity against multidrug-resistant Staphylococcus aureus isolate 2895 in presence of cefuroxime by broth microdilution assay; assay type: functional; method in brief: as §3
Staphylococcus aureus [17] = experiment: Synergistic antibacterial activity against multidrug-resistant Staphylococcus aureus isolate 3411 in presence of meropenem by broth microdilution assay; assay type: functional
Staphylococcus aureus [18] = experiment: Synergistic antibacterial activity against multidrug-resistant Staphylococcus aureus isolate 1449 in presence of meropenem by broth microdilution assay; assay type: functional; method in brief: as §2
Staphylococcus aureus [19] = experiment: Synergistic antibacterial activity against multidrug-resistant Staphylococcus aureus isolate 757 assessed as fractional Inhibitory concentration index in presence of amoxicillin by broth microdilution assay; assay type: functional
Staphylococcus aureus [20] = experiment: Synergistic antibacterial activity against multidrug-resistant Staphylococcus aureus isolate 254 assessed as fractional Inhibitory concentration index in presence of methicillin by broth microdilution assay; assay type: functional
Staphylococcus aureus [21] = experiment: Synergistic antibacterial activity against multidrug-resistant Staphylococcus aureus isolate 1136 assessed as fractional Inhibitory concentration index in presence of methicillin by broth microdilution assay; assay type: functional
Method in brief: (§4)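 CLSI broth microdilution run on clinical MRSA isolates with each β-lactam alone, the test agent alone, and the two combined; agents dissolved in DMSO. Growth inhibition was read by eye. FIC index = FIC(compound) + FIC(β-lactam), where each FIC is the MIC in combination divided by the MIC alone. An index ≤0.5 was taken as synergy.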

Staphylococcus aureus [22] = experiment: Synergistic antibacterial activity against multidrug-resistant Staphylococcus aureus isolate 231 assessed as fractional Inhibitory concentration index in presence of cloxacillin by broth microdilution assay; assay type: functional; method in brief: as §4
Staphylococcus aureus [23] = experiment: Synergistic antibacterial activity against multidrug-resistant Staphylococcus aureus isolate 1136 assessed as fractional Inhibitory concentration index in presence of cloxacillin by broth microdilution assay; assay type: functional; method in brief: as §4
Staphylococcus aureus [24] = experiment: Synergistic antibacterial activity against multidrug-resistant Staphylococcus aureus isolate 2516 assessed as fractional Inhibitory concentration index in presence of cloxacillin by broth microdilution assay; assay type: functional; method in brief: as §4
Staphylococcus aureus [25] = experiment: Synergistic antibacterial activity against multidrug-resistant Staphylococcus aureus isolate 1402 assessed as fractional Inhibitory concentration index in presence of cloxacillin by broth microdilution assay; assay type: functional; method in brief: as §4
Staphylococcus aureus [26] = experiment: Synergistic antibacterial activity against multidrug-resistant Staphylococcus aureus isolate 254 assessed as fractional Inhibitory concentration index in presence of cefuroxime by broth microdilution assay; assay type: functional
Staphylococcus aureus [27] = experiment: Synergistic antibacterial activity against multidrug-resistant Staphylococcus aureus isolate 417 assessed as fractional Inhibitory concentration index in presence of cefuroxime by broth microdilution assay; assay type: functional
Staphylococcus aureus [28] = experiment: Synergistic antibacterial activity against multidrug-resistant Staphylococcus aureus isolate 3267 assessed as fractional Inhibitory concentration index in presence of cefuroxime by broth microdilution assay; assay type: functional
Staphylococcus aureus [29] = experiment: Synergistic antibacterial activity against multidrug-resistant Staphylococcus aureus isolate 1749 assessed as fractional Inhibitory concentration index in presence of cefuroxime by broth microdilution assay; assay type: functional; method in brief: as §4
Staphylococcus aureus [30] = experiment: Synergistic antibacterial activity against multidrug-resistant Staphylococcus aureus isolate 2919 assessed as fractional Inhibitory concentration index in presence of cefuroxime by broth microdilution assay; assay type: functional
Staphylococcus aureus [31] = experiment: Synergistic antibacterial activity against multidrug-resistant Staphylococcus aureus isolate 1717 assessed as fractional Inhibitory concentration index in presence of meropenem by broth microdilution assay; assay type: functional; method in brief: as §4
[32] = Oral bioavailability in Sprague-Dawley rat at 50 mg/kg by UPLC-MS/MS analysis; assay type: ADME, organism-based; settings: in vivo
Method in brief: (§5)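 Male Sprague–Dawley rats (250-280 g) dosed IV at 1 mg/kg or by oral feeding at 50 mg/kg. Jugular blood taken from 5 to 420 min (IV) or 2 to 600 min (oral). Plasma proteins precipitated with methanol, then analysed by UPLC-MS/MS with positive ESI. Parameters from non-compartmental analysis.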

[33] = Half life in Sprague-Dawley rat at 1 mg/kg, iv by UPLC-MS/MS analysis; assay type: ADME, organism-based; settings: in vivo; method in brief: as §5

CCCCCCCCCNc1ccc(F)c(C(N)=O)c1F
MIC (Staphylococcus aureus [1]): 128 µg/mL (≈ 429 µM)
IC50 (L929): > 100 µM
MIC (Staphylococcus aureus [2]): 2 µg/mL (≈ 6.7 µM)
MIC (Staphylococcus aureus [3]): 1020 µg/mL (≈ 3430 µM)
MIC (Staphylococcus aureus [4]): 8 µg/mL
MIC (Staphylococcus aureus [5]): 2 µg/mL
MIC (Staphylococcus aureus [6]): 64 µg/mL
MIC (Staphylococcus aureus [7]): 8 µg/mL
MIC (Staphylococcus aureus [8]): 4 µg/mL
MIC (Staphylococcus aureus [9]): 2 µg/mL
MIC (Staphylococcus aureus [10]): 1 µg/mL
MIC (Staphylococcus aureus [11]): 1 µg/mL
MIC (Staphylococcus aureus [12]): 1 µg/mL
MIC (Staphylococcus aureus [13]): 0.5 µg/mL
MIC (Staphylococcus aureus [14]): 4 µg/mL
MIC (Staphylococcus aureus [15]): 4 µg/mL
MIC (Staphylococcus aureus [16]): 4 µg/mL
MIC (Staphylococcus aureus [17]): 4 µg/mL
MIC (Staphylococcus aureus [18]): 4 µg/mL
fractional inhibitory concentration index (FICI) (Staphylococcus aureus [19]): 0.3
fractional inhibitory concentration index (FICI) (Staphylococcus aureus [20]): 0.3
fractional inhibitory concentration index (FICI) (Staphylococcus aureus [21]): 0.3
fractional inhibitory concentration index (FICI) (Staphylococcus aureus [22]): 0.3
fractional inhibitory concentration index (FICI) (Staphylococcus aureus [23]): 0.4
fractional inhibitory concentration index (FICI) (Staphylococcus aureus [24]): 0.2
fractional inhibitory concentration index (FICI) (Staphylococcus aureus [25]): 0.8
fractional inhibitory concentration index (FICI) (Staphylococcus aureus [26]): 0.3
fractional inhibitory concentration index (FICI) (Staphylococcus aureus [27]): 0.1
fractional inhibitory concentration index (FICI) (Staphylococcus aureus [28]): 0
fractional inhibitory concentration index (FICI) (Staphylococcus aureus [29]): 1.1
fractional inhibitory concentration index (FICI) (Staphylococcus aureus [30]): 0.3
fractional inhibitory concentration index (FICI) (Staphylococcus aureus [31]): 3
bioavailability [32]: 13%
half-life [33]: 5.5 h

Reference: ChEMBL document CHEMBL4330069, “Boosting the efficacy of anti-MRSA β-lactam antibiotics via an easily accessible, non-cytotoxic and orally bioavailable FtsZ inhibitor” (Eur J Med Chem, 2019)
